In paper PMC4216208 (Journal of Medicinal Chemistry, 2014):
Entries after “also recorded” stand apart in the source; their conditions may differ.

Experiments:
HEK 293T/17 cells [1] = test: Mitochondrial-uncoupling assay; type: cell-based, human; conditions: 50 μM compound, TMRE staining
Outline: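 HEK 293T/17 cells were trypsinised and suspended at 1−2 × 10^6 cells/mL in DMEM with 10% FBS, then given test compound (50 μM) or DMSO for 30 min at 37 °C. TMRE (~450 nM final) was added for 30 min in the dark at 37 °C. Cells were washed twice in 0.2% BSA/PBS, resuspended, and read by plate fluorescence (em 575 nm). Unstained and DMSO controls were included; mean ± sd, n = 3.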

C. elegans = test: Bioaccumulation in C. elegans; type: in vitro ADME, Caenorhabditis elegans; conditions: for accumulation in C. elegans (in words): late-stage L4 worms, 10 μM (2 nmol/mg worm), 6 h, LC-MS of homogenates; for worm concentration as share of the dose: at 6 h, dose 2 nmol/mg worm
Outline: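 Synchronised C. elegans grown to late L4 on E. coli OP50 at 25 °C for 40 h, water-washed, and suspended in M9 at ~5−10 worms/μL. Dosed at 10 μM final (~2 nmol/mg worm) from DMSO stock, 6 or 12 h at rt. Washed in 0.1% SDS then water, frozen, lyophilised, weighed, extracted into cold MeOH/MeCN with internal standard. Quantified by LC-ESI-MS against blank-worm calibration; mean ± sd, n = 3.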

O. volvulus L3 larvae = test: O. volvulus L3 molting inhibition; type: cell-based, Onchocerca volvulus; conditions: for inhibition at 1 µM: Onchocerca volvulus, read-out: inhibition of O. volvulus L3 molting
OvCHT1 = target: T1, OvCHT1 (Onchocerca volvulus, UniProt Q25615); test: O. volvulus chitinase; type: biochemical; conditions: for inhibition of OvCHT1 at single concentration: 10 μM final concentration, relative to control (0.5% DMSO in water)
T1 sequence (Q25615 22-497): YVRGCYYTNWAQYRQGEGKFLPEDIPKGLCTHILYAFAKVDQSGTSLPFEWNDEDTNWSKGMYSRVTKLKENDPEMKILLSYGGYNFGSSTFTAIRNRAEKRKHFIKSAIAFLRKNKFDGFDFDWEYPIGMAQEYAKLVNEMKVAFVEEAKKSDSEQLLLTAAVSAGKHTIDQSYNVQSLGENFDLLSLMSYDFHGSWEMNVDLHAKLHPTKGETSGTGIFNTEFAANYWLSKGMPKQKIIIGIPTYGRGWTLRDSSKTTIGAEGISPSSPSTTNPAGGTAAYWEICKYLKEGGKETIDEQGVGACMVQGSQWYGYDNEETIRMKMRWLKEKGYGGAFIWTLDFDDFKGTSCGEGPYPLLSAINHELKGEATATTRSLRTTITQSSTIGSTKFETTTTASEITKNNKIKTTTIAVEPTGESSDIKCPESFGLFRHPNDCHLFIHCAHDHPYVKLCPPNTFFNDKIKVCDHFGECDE

BmCHT1 = target: T2, BmCHT1 (Brugia malayi, UniProt P29030); test: Chitinase activity assay, Brugia malayi chitinase; type: biochemical; conditions: 10 μM final concentration
T2 sequence (P29030 23-504): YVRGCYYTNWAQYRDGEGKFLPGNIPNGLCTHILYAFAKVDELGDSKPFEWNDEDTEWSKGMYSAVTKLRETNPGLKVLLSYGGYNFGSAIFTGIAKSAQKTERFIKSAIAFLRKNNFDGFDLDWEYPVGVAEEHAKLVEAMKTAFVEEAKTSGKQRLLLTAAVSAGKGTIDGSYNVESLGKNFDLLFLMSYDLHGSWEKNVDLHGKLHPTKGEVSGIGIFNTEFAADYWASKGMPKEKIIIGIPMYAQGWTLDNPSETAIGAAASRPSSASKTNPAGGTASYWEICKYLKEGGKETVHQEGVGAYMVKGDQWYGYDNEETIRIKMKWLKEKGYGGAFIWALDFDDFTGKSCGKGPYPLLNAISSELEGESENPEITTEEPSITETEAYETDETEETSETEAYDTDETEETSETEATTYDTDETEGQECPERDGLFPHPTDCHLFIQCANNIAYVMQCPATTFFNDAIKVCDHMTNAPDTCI

EhCHT1 = test: Chitinase activity assay, Entamoeba histolytica chitinase; type: biochemical; conditions: 10 μM final concentration
PfCHT1 = target: T3, PfCHT1 (Plasmodium falciparum, UniProt Q8I4R4); test: Chitinase activity assay, Plasmodium falciparum chitinase; type: biochemical; conditions: 10 μM final concentration
T3 sequence (Q8I4R4 29-378): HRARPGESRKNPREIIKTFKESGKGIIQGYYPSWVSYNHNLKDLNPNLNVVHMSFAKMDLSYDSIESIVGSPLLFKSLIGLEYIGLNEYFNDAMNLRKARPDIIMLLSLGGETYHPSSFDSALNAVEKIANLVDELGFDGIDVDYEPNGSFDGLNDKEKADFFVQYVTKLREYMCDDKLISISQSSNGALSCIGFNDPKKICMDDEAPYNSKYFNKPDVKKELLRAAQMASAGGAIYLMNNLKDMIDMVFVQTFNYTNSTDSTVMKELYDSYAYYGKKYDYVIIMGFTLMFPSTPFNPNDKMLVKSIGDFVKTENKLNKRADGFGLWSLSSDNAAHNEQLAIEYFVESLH

HEK 293T/17 cells [2] = test: Cell viability assay; type: cell-based, human; conditions: 1 and 10 μM, 24 h, MTS assay
Outline: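 HEK 293T/17 cells (2 × 10^4) plated and held 24 h at 37 °C, then exposed to test compound at 1 and 10 μM final. Viability was read by MTS at 0.5 and 24 h after treatment.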

[3] = 10 μM, 24 h preincubation, molting assessed day 6

Row | accumulation in C. elegans (in words) (C. elegans) | inhibition of OvCHT1 at single concentration (OvCHT1) | inhibition of BmCHT1 at single concentration (BmCHT1) | inhibition of EhCHT1 at single concentration (EhCHT1) | inhibition of PfCHT1 at single concentration (PfCHT1) | Compound | mitochondrial-uncoupling (protonophoric) activity (HEK 293T/17 cells [1]) | effect on O. volvulus L3 molting (O. volvulus L3 larvae; [3]) | other results
1 |  |  |  |  |  | O=C(Nc1ccc(Oc2ccccc2)cc1)c1cc(I)cc(I)c1O [Compound 3a, 2-Hydroxy-3,5-diiodo-N-(4-phenoxyphenyl)benzamide] | mitochondrial-uncoupling activity |  | 
2 |  |  |  |  |  | COc1c(I)cc(I)cc1C(=O)Nc1ccc(Oc2ccccc2)cc1 [Compound 3b, 3,5-Diiodo-2-methoxy-N-(4-phenoxyphenyl)benzamide] | loss of uncoupling activity |  | 
3 |  |  |  |  |  | CN(C(=O)c1cc(I)cc(I)c1O)c1ccc(Oc2ccccc2)cc1 [Compound 3c, 2-Hydroxy-3,5-diiodo-N-methyl-N-(4-phenoxyphenyl)benzamide] | eradicated protonophoric activity |  | 
4 |  |  |  |  |  | COc1c(I)cc(I)cc1C(=O)N(C)c1ccc(Oc2ccccc2)cc1 [Compound 3d, 3,5-Diiodo-2-methoxy-N-methyl-N-(4-phenoxyphenyl)benzamide] | loss of uncoupling activity |  | 
5 |  |  |  |  |  | O=C(Nc1ccc(Oc2ccccc2)cc1)c1cc(I)cc(I)c1 [Compound 3e, 3,5-Diiodo-N-(4-phenoxyphenyl)benzamide] | loss of uncoupling activity |  | 
6 | accumulated in C. elegans | complete inhibition | sparing | sparing | sparing | O=C(Nc1ccc(Oc2ccc(Cl)cc2)cc1)c1cc(I)cc(I)c1O [Compound 3h, N-(4-(4-Chlorophenoxy)phenyl)-2-hydroxy-3,5-diiodobenzamide] | mitochondrial-uncoupling activity | completely abolished molting | inhibition at 1 µM (O. volvulus L3 larvae): ≤ 84%; effect on cell viability of HEK 293T/17 cells (HEK 293T/17 cells [2]): no considerable effect on cell viability
7 | accumulated in C. elegans | complete inhibition | sparing | sparing | sparing | COc1c(I)cc(I)cc1C(=O)Nc1ccc(Oc2ccc(Cl)cc2)cc1 [Compound 3i, N-(4-(4-Chlorophenoxy)phenyl)-3,5-diiodo-2-methoxybenzamide] | loss of uncoupling activity; also recorded: devoid of protonophoric activity | only marginal inhibition | effect on O. volvulus L3 molting (O. volvulus L3 larvae; 100 μM): completely hindered L3 molting
8 | accumulated in C. elegans | complete inhibition | sparing | sparing | sparing | O=C(Nc1ccc(Oc2ccc(Cl)cc2)cc1)c1cc(I)cc(I)c1 [Compound 3j, N-(4-(4-Chlorophenoxy)phenyl)-3,5-diiodobenzamide] | loss of uncoupling activity; also recorded: devoid of protonophoric activity |  | 
9 | accumulated in C. elegans |  |  |  |  | O=C(Nc1ccc2ccccc2c1)c1cc(I)cc(I)c1O [Compound 4a, 2-Hydroxy-3,5-diiodo-N-(naphthalen-2-yl)benzamide] | mitochondrial-uncoupling activity | completely abolished molting | worm concentration as share of the dose (C. elegans): less than 50%; inhibition at 1 µM (O. volvulus L3 larvae): ≤ 84%; effect on cell viability of HEK 293T/17 cells (HEK 293T/17 cells [2]): no considerable effect on cell viability
10 | accumulated in C. elegans |  |  |  |  | COc1c(I)cc(I)cc1C(=O)Nc1ccc2ccccc2c1 [Compound 4b, 3,5-Diiodo-2-methoxy-N-(naphthalen-2-yl)benzamide] | loss of uncoupling activity; also recorded: devoid of protonophoric activity | inhibited molting | worm concentration as share of the dose (C. elegans): less than 50%; effect on O. volvulus L3 molting (O. volvulus L3 larvae; 1 μM): did not show any impact on molting
11 |  |  |  |  |  | O=C(Nc1ccc2ccccc2c1)c1cc(I)cc(I)c1 [Compound 4c, 3,5-Diiodo-N-(naphthalen-2-yl)benzamide] | loss of uncoupling activity |  | 
12 | accumulated in C. elegans | complete inhibition | sparing | sparing | sparing | O=C(Nc1ccc(-c2ccccc2)cc1)c1cc(I)cc(I)c1O [Compound 5a, N-([1,1′-Biphenyl]-4-yl)-2-hydroxy-3,5-diiodobenzamide] |  |  | 
13 | accumulated in C. elegans | complete inhibition | sparing | sparing | sparing | O=C(Nc1ccc(-c2ccc(Cl)cc2)cc1)c1cc(I)cc(I)c1O [Compound 5c, N-(4′-Chloro-[1,1′-biphenyl]-4-yl)-2-hydroxy-3,5-diiodobenzamide] |  |  | 
14 |  |  |  |  |  | COc1c(I)cc(I)cc1C(=O)O [Compound 6b, 3,5-Diiodo-2-methoxybenzoic Acid] | neither an OvCHT1 inhibitor nor a protonophore | no inhibition on molting | OvCHT1 inhibitor or not (in words) (OvCHT1): neither an OvCHT1 inhibitor nor a protonophore

Row | Compound | accumulation in C. elegans (in words) (C. elegans) | inhibition of OvCHT1 at single concentration (OvCHT1) | inhibition of BmCHT1 at single concentration (BmCHT1) | inhibition of EhCHT1 at single concentration (EhCHT1) | inhibition of PfCHT1 at single concentration (PfCHT1) | mitochondrial-uncoupling (protonophoric) activity (HEK 293T/17 cells [1]) | effect on O. volvulus L3 molting (O. volvulus L3 larvae; [3]) | other results
15 | N#CC(C#N)=NNc1cccc(Cl)c1 [CCCP, carbonyl cyanide m-chlorophenyl hydrazone, reference compound] | accumulated in C. elegans |  |  |  |  | a protonophore only | fully inhibited the molting | effect on O. volvulus L3 molting (O. volvulus L3 larvae; 1 μM): did not show any impact on molting
16 | O=C(Nc1ccc(Oc2ccc(Cl)cc2)c(Cl)c1)c1cc(I)cc(I)c1O [Compound 3m, rafoxanide, reference compound] | accumulated in C. elegans | complete inhibition | sparing | sparing | sparing | good mitochondrial-uncoupling activity | completely abolished molting | worm level as share of the initial dose (C. elegans; at 6 and 12 h, initial dose 2 nmol/mg worm): > 75%; inhibition of O. volvulus L3 molting (O. volvulus L3 larvae; 1 μM, 24 h preincubation, molting assessed day 6): up to 84%; effect on cell viability of HEK 293T/17 cells (HEK 293T/17 cells [2]): no considerable effect on cell viability
